Twelve molecules from ChEMBL document CHEMBL4706589, “Discovery of 5-bromo-4-phenoxy-N-phenylpyrimidin-2-amine derivatives as novel ULK1 inhibitors that block autophagy and induce apoptosis in non-small cell lung cancer” (Eur J Med Chem, 2020) can be followed below.

Activity calls are given as the source filed them. The rule behind the calls is not given here. Where only a bound is given, the exact number is not on record here.

For assay [1], the target named is T1, Serine/threonine-protein kinase ULK1 (Homo sapiens) (UniProt O75385).
T1 sequence (whole entry): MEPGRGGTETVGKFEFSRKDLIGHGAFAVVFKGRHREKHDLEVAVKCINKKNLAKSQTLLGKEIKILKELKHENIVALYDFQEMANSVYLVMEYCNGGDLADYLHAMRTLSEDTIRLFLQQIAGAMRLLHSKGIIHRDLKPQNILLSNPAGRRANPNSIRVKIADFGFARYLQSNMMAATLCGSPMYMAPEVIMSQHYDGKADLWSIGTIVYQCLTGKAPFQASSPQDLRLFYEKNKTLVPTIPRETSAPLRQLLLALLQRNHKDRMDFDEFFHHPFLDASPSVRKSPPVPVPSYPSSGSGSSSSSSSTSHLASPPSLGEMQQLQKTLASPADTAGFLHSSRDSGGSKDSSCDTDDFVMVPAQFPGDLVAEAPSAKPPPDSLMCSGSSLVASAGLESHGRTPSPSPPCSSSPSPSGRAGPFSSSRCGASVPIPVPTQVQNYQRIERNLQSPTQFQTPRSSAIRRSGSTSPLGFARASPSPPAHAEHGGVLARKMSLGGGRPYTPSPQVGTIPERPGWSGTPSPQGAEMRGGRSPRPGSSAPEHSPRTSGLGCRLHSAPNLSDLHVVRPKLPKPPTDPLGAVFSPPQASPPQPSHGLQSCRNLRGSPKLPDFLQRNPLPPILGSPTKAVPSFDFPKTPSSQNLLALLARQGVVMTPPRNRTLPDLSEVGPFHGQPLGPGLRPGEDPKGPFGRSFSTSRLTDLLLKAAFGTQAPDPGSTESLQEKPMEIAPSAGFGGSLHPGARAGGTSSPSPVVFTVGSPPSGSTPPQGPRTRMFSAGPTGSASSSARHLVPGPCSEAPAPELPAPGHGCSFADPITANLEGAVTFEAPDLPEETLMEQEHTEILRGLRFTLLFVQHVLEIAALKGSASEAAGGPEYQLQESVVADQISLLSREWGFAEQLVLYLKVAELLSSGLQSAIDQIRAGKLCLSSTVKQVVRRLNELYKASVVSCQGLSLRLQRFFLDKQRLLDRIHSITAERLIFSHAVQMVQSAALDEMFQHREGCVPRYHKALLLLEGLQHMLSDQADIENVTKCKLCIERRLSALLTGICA
The assay can be described thus: Inhibition of recombinant human ULK1 at 10 uM preincubated for 60 mins followed by substrate addition and measured after 30 mins by ADP-glo assay. The note with it: time 90.0 min. An outline of the steps: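 Recombinant ULK1 activity was measured by ADP-Glo luminescence of ADP formed, in 40 mM Tris pH 7.5, 20 mM MgCl₂, 0.1 mg/ml BSA and […]. After the kinase reaction, plates were mixed 2 min and held 40 min at room temperature. Detection reagent was then added for 30 min at room temperature before luminescence was read.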

For assay [2], the system named is A549. The assay can be described thus: Antiproliferative activity against human A549 cells assessed as reduction in cell viability after 24 hrs by MTT assay. The class given is functional, cell-based. The note with it: A549, 24 h. An outline of the steps: (§1)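 Cells seeded at 5.5 × 10⁴ cells/mL in 96-well plates and grown 24 h before exposure to graded compound concentrations. Viability read by MTT after 24 h. A549, MCF-7 and MDA-MB-468 were kept in DMEM with 10% FBS under 5% CO₂; HL60 and U937 in RPMI 1640 with 10% FBS. IC50 taken as mean of triplicate tests.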

The next assay has as its system U-937. The assay can be described thus: Antiproliferative activity against human U937 cells assessed as reduction in cell viability after 24 hrs by MTT assay. It counts as functional, cell-based. The note with it: U-937, 24 h. An outline of the steps: as §1
For another assay, the system named is HL-60. The assay can be described thus: Antiproliferative activity against human HL60 cells assessed as reduction in cell viability after 24 hrs by MTT assay. The note with it: HL-60, 24 h. The class given is functional, cell-based. An outline of the steps:
as §1

The test system of another assay is MDA-MB-468. The assay can be described thus: Antiproliferative activity against human MDA-MB-468 cells assessed as reduction in cell viability after 24 hrs by MTT assay. It counts as functional, cell-based. The note with it: MDA-MB-468, 24 h. The method in brief:
as §1

In another assay the test system is MCF7. The assay can be described thus: Antiproliferative activity against human MCF-7 cells assessed as reduction in cell viability after 24 hrs by MTT assay. It counts as functional, cell-based. The note with it: MCF7, 24 h. An outline of the steps:
as §1

Assay [3] has as its target T1, Serine/threonine-protein kinase ULK1 (Homo sapiens). The assay can be described thus: Inhibition of human ULK1 in human A549 cells under normal condition assessed as decrease in phosphorylated-Beclin 1(ser15) level by immunoblotting analysis. It counts as cell-based. The method in brief:
(§2)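 Treated A549 cells, adherent and floating, were collected and lysed in RIPA buffer with protease and phosphatase inhibitors. Lysates were spun at 12,000 g, 4 °C, 15 min, and protein measured by BCA. Proteins were run on SDS-PAGE and moved to nitrocellulose, blocked 1 h in TBST with 5% skim milk, and probed overnight at 4 °C with primary antibodies. HRP secondary antibody was applied 1 h at room temperature, with ECL detection.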

Assay [4] has the same target. The assay can be described thus: Inhibition of human ULK1 in human A549 cells under nutrient starvation condition assessed as decrease in phosphorylated-Beclin 1(ser15) level by immunoblotting analysis. It counts as cell-based. The method in brief: as §2
Assay [5] has the same target. The assay can be described thus: Inhibition of human ULK1 in human A549 cells under normal condition assessed as decrease in phosphorylated-Atg13 (ser318) level by immunoblotting analysis. The class given is cell-based. An outline of the steps:
as §2

The target is the same in assay [6]. The assay can be described thus: Inhibition of human ULK1 in human A549 cells under nutrient starvation condition assessed as decrease in phosphorylated- Atg13 (ser318) level by immunoblotting analysis. It counts as cell-based. An outline of the steps:
as §2

Assay [7] shares this target. The assay can be described thus: Induction of downregulation of ULK1-mediated autophagy in human A549 cells assessed as phosphorylation at Ser317 preincubated for 24 hrs by Western blot analysis. It counts as cell-based. The note with it: dose microM <=8, time 24.0 hrs. The method in brief: as §2
Assay [8] has the same target. The assay can be described thus: Inhibition of ULK1 mediated autophagy in human A549 cells assessed as reduction in conversion of LC3 1 to LC3-2 at 2 to 8 uM measured after 1 hrs by Western blot analysis. The class given is cell-based. The following applies: dose 2-8 µM. The method in brief: as §2
For assay [9] the target is unchanged. The assay can be described thus: Inhibition of ULK1 mediated autophagy in human A549 cells assessed as p62 degradation at 2 to 8 uM measured after 1 hrs by Western blot analysis. The class given is cell-based. The following applies: dose 2-8 µM. An outline of the steps:
as §2

The target is the same in assay [10]. The assay can be described thus: Inhibition of ULK1 mediated autophagy in human A549 cells assessed as decrease in beclin1 level at 2 to 8 uM measured after 1 hrs by Western blot analysis. It counts as cell-based. The note with it: dose 2-8 µM. The method in brief:
as §2

Assay [11] shares this target. The assay can be described thus: Inhibition of ULK1 mediated autophagy in human A549 cells transfected with GFP-mRFP-LC3 assessed as increase in LC3 puncta measured after 6 hrs by fluorescence microscopic analysis. It counts as cell-based. An outline of the steps: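 A549 cells were transfected with GFP/mRFP-LC3 for 6 h. Transfected cells were used 24 h later, and LC3 puncta were examined by fluorescence microscopy.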

Assay [12] has as its system A549. The assay can be described thus: Induction of apoptosis in human A549 cells assessed as reduction in Bcl2 protein expression at 2 to 8 uM by Western blot analysis. The class given is functional, cell-based. The note with it: dose 2-8 µM. An outline of the steps:
as §2

Assay [13] concerns A549. The assay can be described thus: Induction of apoptosis in human A549 cells assessed as increase in Bax protein expression at 2 to 8 uM by Western blot analysis. The class given is functional, cell-based. The following applies: dose 2-8 µM. The method in brief:
as §2

Assay [14] deals with A549. The assay can be described thus: Induction of apoptosis in human A549 cells assessed as increase in caspase 3 protein expression at 2 to 8 uM by Western blot analysis. It counts as functional, cell-based. The following applies: dose 2-8 µM. An outline of the steps:
as §2

For assay [15], the system named is A549. The assay can be described thus: Induction of apoptosis in human A549 cells assessed as morphological changes upto 8 uM incubated for 24 hrs in dark by Hoechst 33258 staining based fluorescence microscopy. The note with it: dose microM <=8, time 24.0 hrs.

Regarding `CNC(=O)c1ccccc1Oc1nc(Nc2ccc(C)cc2C)ncc1Br`, the inhibition in assay [1] came out at 38.2%. The IC50 is 27.3 µM with A549 [2]; 49.6 µM in the assay with U-937; 32.3 µM in the assay with HL-60; 40.7 µM with MDA-MB-468; 44.7 µM in the assay on MCF7.
Regarding `CNC(=O)c1ccccc1Oc1nc(Nc2ccc3c(c2)OCO3)ncc1Br`, the inhibition in assay [1] was 22.2%. Further, the IC50 in the assay with A549 [2], with U-937, in the assay on HL-60, in the assay on MDA-MB-468 and in the assay on MCF7 was above 50 µM throughout.
For `O=[N+]([O-])c1ccc(Oc2nc(Nc3ccc(Br)cc3)ncc2Br)c(F)c1`, the inhibition in assay [1] worked out at 12.5%. Besides, the IC50 in the assay on A549 [2] was 51 µM; in the assay on U-937 it was above 50 µM; in the assay with HL-60, above 50 µM; in the assay with MDA-MB-468, above 50 µM; in the assay on MCF7, above 50 µM.
For `Cc1cccc(Nc2ncc(Br)c(Oc3ccc(Br)cc3)n2)c1`, the inhibition in assay [1] was found to be 25.7%. Also, the IC50 with A549 [2] was found to be 10.3 µM; in the assay with U-937, 18.6 µM; with HL-60, 14.7 µM; in the assay with MDA-MB-468, 31.3 µM; in the assay on MCF7 it was 19.1 µM.
As for `CNC(=O)c1ccccc1Oc1nc(Nc2ccc(C(F)(F)F)cc2)ncc1Br`, the inhibition in assay [1] was 21.6%. Moreover, the IC50 in the assay on A549 [2], with U-937, with HL-60, in the assay on MDA-MB-468 and in the assay with MCF7 was above 50 µM each time.
On to `CNC(=O)c1ccccc1Oc1nc(Nc2ccccc2F)ncc1Br`, for which the inhibition in assay [1] amounted to 27.4%. Moreover, the IC50 in the assay on A549 [2] is 35.5 µM; with U-937, above 50 µM; in the assay on HL-60 it was above 50 µM; in the assay with MDA-MB-468 it was above 50 µM; in the assay on MCF7, above 50 µM.
On to `O=[N+]([O-])c1ccc(Oc2nc(Nc3ccc(Cl)cc3)ncc2Br)c(F)c1`, for which the inhibition in assay [1] was 15.7%. Further, the IC50 was 37.6 µM in the assay with A549 [2]; 43.1 µM in the assay on U-937; above 50 µM in the assay on HL-60; above 50 µM in the assay on MDA-MB-468; above 50 µM in the assay with MCF7.
As for `CNC(=O)c1ccccc1Oc1nc(Nc2cccc(C(F)(F)F)c2)ncc1Br`, the inhibition in assay [1] came to 38.8%. The IC50 in the assay on A549 [2] came out at 28.3 µM; with U-937, 45.5 µM; in the assay on HL-60, 44 µM; with MDA-MB-468 it was 32.8 µM; in the assay with MCF7, 57.8 µM.
For `CNC(=O)c1ccccc1Oc1nc(Nc2ccc(Br)cc2)ncc1Br`, the inhibition in assay [1] turned out to be 40.1%. Moreover, the IC50 is 23.5 µM in the assay on A549 [2]; above 50 µM in the assay with U-937; 39.7 µM in the assay on HL-60; 36.6 µM with MDA-MB-468; above 50 µM in the assay on MCF7.
For `CCN(CC)CCNc1ccnc(Nc2cc(OC)c(OC)c(OC)c2)n1`, the inhibition in assay [1] is 13.4%. In addition, the IC50 with A549 [2] was 46.4 µM; with U-937, above 50 µM; in the assay with HL-60, above 50 µM; in the assay with MDA-MB-468, above 50 µM; in the assay with MCF7, above 50 µM.
Turning to `COc1cc(Nc2ncc(Br)c(Oc3ccc([N+](=O)[O-])cc3F)n2)cc(OC)c1OC`, the inhibition in assay [1] turned out to be 99.2%. The IC50 with A549 [2] worked out at 1.94 µM; in the assay with U-937, 12.9 µM; in the assay with HL-60, 10.9 µM; in the assay on MDA-MB-468, 16.8 µM; with MCF7, 19.6 µM. In addition, the inhibition result in assay [3], in assay [4], in assay [6], in assay [8] and in assay [10] was “Active” throughout. For the same molecule, the outcome (in assay [5]; in [9]; in assay [11]; in the assay on A549 [12]; in the assay with A549 [13]; in the assay with A549 [14]) was Active. The Activity result (in [7]; in the assay with A549 [15]) was “Dose-dependent effect” each time.
In the case of `COc1cc(Nc2nccc(NCCCN)n2)cc(OC)c1OC`, in assay [1], the inhibition was found to be 17.7%. The IC50 in the assay on A549 [2] was 29.7 µM; with U-937, above 50 µM; in the assay with HL-60 it was above 50 µM; in the assay on MDA-MB-468 it was 45.8 µM; in the assay with MCF7, above 50 µM.
